# Experimental data taken from ChEMBL document CHEMBL1155974, “The nucleoside analogue D-carba T blocks HIV-1 reverse transcription” (J Med Chem, 2009).
# The source made the active and inactive calls. The calls are words filed in the database; no cut-off is given here.
# Assays:
# [1] = molecular target: Human immunodeficiency virus type 1 reverse transcriptase (Human immunodeficiency virus 1) (UniProt Q72547); experiment: Inhibition of HIV1 reverse transcriptase-mediated viral DNA synthesis at 10 uM by PAGE
# [2] = test system: TZM; experiment: Cytotoxicity against human TZM cells up to 10 uM after 48 hrs by XTT assay
# [3] = Cytotoxicity against human Hut/CCR5 cells up to 10 uM after 48 hrs by XTT assay; conditions: hut/ccr5, 48 h
# [4] = Cytotoxicity against human GHOST cells up to 10 uM after 48 hrs by XTT assay
# [5] = Inhibition of HIV1 reverse transcriptase SSGR/T215Y mutant-mediated viral DNA synthesis in human HOS cells assessed as luciferase activity treated 3 hrs before infection measured after 48 hrs by luminescence assay; assay type: cell-based; conditions: Human immunodeficiency virus 1, HOS
# Summary of the method: (§1)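 Single-cycle infection with a VSV-G-pseudotyped, Env-deleted HIV-1 luciferase vector carrying wt or NRTI-resistant RT, made by calcium phosphate transfection of 293 cells, harvested at 48 h and diluted 1:5. HOS or HSV-TK-expressing HOS 313 cells were seeded at 4000/well, pretreated with compound for 3 h, then infected for 48 h. Luciferase was normalized to untreated infection of the same RT variant. IC50 came from a four-parameter sigmoidal fit.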
# [6] = Inhibition of HIV1 reverse transcriptase M41L/D67N/K70R/T215Y/K219Q mutant-mediated viral DNA synthesis in human HOS cells assessed as luciferase activity treated 3 hrs before infection measured after 48 hrs by luminescence assay; assay type: cell-based; conditions: Human immunodeficiency virus 1, HOS; summary of the method: as §1
# [7] = molecular target: Human immunodeficiency virus type 1 reverse transcriptase (Human immunodeficiency virus 1) (UniProt Q72547); experiment: Inhibition of HIV1 reverse transcriptase-mediated viral DNA synthesis at 5 uM using UA template by PAGE in presence of thymidine triphosphate
# Summary of the method: (§2)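 Competition primer-extension: labeled primer on DNA or RNA template of identical sequence (RNA reactions supplemented with RNase inhibitor), HIV-1 RT (1.0 µg), 10.0 µM each dATP/dCTP/dGTP. TTP:analog triphosphate at 1:5 or 1:1, totalling 10.0 µM; 37°, timed intervals, EDTA stop, 15% sequencing gel to score pausing.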
# [8] = molecular target: Human immunodeficiency virus type 1 reverse transcriptase (Human immunodeficiency virus 1) (UniProt Q72547); experiment: Inhibition of HIV1 reverse transcriptase-mediated viral DNA synthesis at 5 uM using TA template by PAGE in presence of thymidine triphosphate; summary of the method: as §2
# [9] = Cytotoxicity against human GHOST cells at 5% (w/v) after 48 hrs by XTT assay; assay type: cell-based
# Summary of the method: (§3)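 Cells (TZM, GHOST, HuT-CCR5) incubated 48 h with five dilutions of compound; XTT substrate then added for a further 4–5 h, and viability read from conversion of the dye by live cells. Hydroxypropyl-β-cyclodextrin served as positive control for killing.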
# [10] = Cytotoxicity against human Hut/CCR5 cells at 5% (w/v) after 48 hrs by XTT assay; assay type: cell-based; conditions: hut/ccr5, 48 h; summary of the method: as §3
# [11] = test system: TZM; experiment: Cytotoxicity against human TZM cells at 5% (w/v) after 48 hrs by XTT assay; assay type: cell-based; summary of the method: as §3
# [12] = molecular target: Human immunodeficiency virus type 1 reverse transcriptase (Human immunodeficiency virus 1) (UniProt Q72547); experiment: Ratio of IC50 for inhibition of HIV1 wild type reverse transcriptase-mediated viral DNA synthesis in human HOS cells to IC50 for inhibition of HIV1 wild type reverse transcriptase-mediated viral DNA synthesis in human HOS-313 cells expressing HSV thymidine kinase; assay type: cell-based
# Summary of the method: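 VSV-G-pseudotyped single-round HIV-1 luciferase vector (wt RT) made in 293 cells. HOS or HSV-TK-expressing HOS 313 cells, 4000/well, were pretreated 3 h with compound, infected 48 h, and luminescence read. Activity was normalized to untreated infections, and IC50 was taken from a four-parameter sigmoidal fit in each line.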
# [13] = Inhibition of HIV1 reverse transcriptase M41L/D67N/K70R/T215Y/K219Q mutant-mediated viral DNA synthesis in human HOS-313 cells expressing HSV thymidine kinase assessed as luciferase activity treated 3 hrs before infection measured after 48 hrs by luminescence assay; assay type: cell-based; conditions: Human immunodeficiency virus 1, HOS-313; summary of the method: as §1
# [14] = test system: HIV-1 M:B_Lai; experiment: Antiviral activity against HIV1 LAI infected in human TZM cells assessed as inhibition of viral replication; assay type: functional, organism-based; conditions: Human immunodeficiency virus 1, LAI
# Summary of the method: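 Single-cycle inhibition assay in TZM (HeLa-derived indicator) cells infected with replication-competent wild-type HIV-1 LAI across a range of compound concentrations; IC50 reported.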
# [15] = Inhibition of HIV1 reverse transcriptase SSGR/T215Y mutant-mediated viral DNA synthesis in human HOS-313 cells expressing HSV thymidine kinase assessed as luciferase activity treated 3 hrs before infection measured after 48 hrs by luminescence assay; assay type: cell-based; conditions: Human immunodeficiency virus 1, HOS-313; summary of the method: as §1
compound,measurement,setting,value
Cc1cn([C@H]2CC[C@@H](COP(=O)(O)OP(=O)(O)OP(=O)(O)O)O2)c(=O)[nH]c1=O,inhibition,[1],Active
Cc1cccc2c1OP(=O)(OC[C@H]1C[C@@H](n3cc(C)c(=O)[nH]c3=O)C[C@@H]1O)OC2 (some centres not stated),Activity,[2],Non-toxic
same,Activity,[3],Non-toxic
same,Activity,[4],Non-toxic
Cc1cn([C@H]2C[C@H](N=[N+]=[N-])[C@@H](CO)O2)c(=O)[nH]c1=O [ZIDOVUDINE],IC50,[5],39.6 nM
same,IC50,[6],20.1 nM
Cc1cn([C@@H]2C[C@H](COP(=O)(O)OP(=O)(O)OP(=O)(O)O)[C@@H](O)C2)c(=O)[nH]c1=O,inhibition,[1],Active
same,inhibition,[7],Active
same,inhibition,[8],inactive
Cc1cn([C@H]2C[C@H](O)[C@@H](COP(=O)(O)OP(=O)(O)OP(=O)(O)O)O2)c(=O)[nH]c1=O,inhibition,[1],inactive
CC(O)COC[C@H]1O[C@@H]2O[C@H]3[C@H](O)[C@@H](O)[C@@H](O[C@H]4[C@H](O)[C@@H](O)[C@@H](O[C@H]5[C@H](O)[C@@H](O)[C@@H](O[C@H]6[C@H](O)[C@@H](O)[C@@H](O[C@H]7[C@H](O)[C@@H](O)[C@@H](O[C@H]8[C@H](O)[C@@H](O)[C@@H](O[C@H]1[C@H](O)[C@H]2O)O[C@@H]8COCC(C)O)O[C@@H]7COCC(C)O)O[C@@H]6COCC(C)O)O[C@@H]5COCC(C)O)O[C@@H]4COCC(C)O)O[C@@H]3COCC(C)O (stereo partly drawn) [2-HYDROXYPROPYL-BETA-CYCLODEXTRIN],Activity,[9],> 50%
same,Activity,[10],> 50%
same,Activity,[11],> 50%
Cc1cn([C@@H]2C[C@H](CO)[C@@H](O)C2)c(=O)[nH]c1=O,Ratio IC50,[12],4
same,IC50,[13],870 nM
same,IC50,[14],50 nM
same,Activity,[2],Non-toxic
same,Activity,[3],Non-toxic
same,IC50,[5],4600 nM
same,Activity,[4],Non-toxic
same,IC50,[15],1000 nM
same,IC50,[6],1300 nM
